Assay results published in ChEMBL document CHEMBL5303300, “EUbOPEN Chemogenomics Library - Multiplex” (2023).
Where “and” joins values, the source holds several entries; their conditions need not be identical. Equal values may be shown once.

System: HEK-293T
Experiment: Multiplex assay against HEK293T
Assay type: toxicity, cell-based
Conditions: human, number of replicates 2
Procedure, shortened: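 At seeding, live cells were stained with Hoechst33342, BioTracker Green Microtubule Cytoskeleton Dye, MitoTracker Red and Annexin V Alexa Fluor 680. After compound addition they were imaged on a CQ1 microscope at 37°C and 5% CO2, and CellPathfinder machine-learning gating sorted them into Hoechst high-intensity objects or normal cells, with normal cells further split into healthy, pyknosed or fragmented nuclei and pyknosed cells into mitotic or apoptotic. Tubulin, mitochondrial-mass and membrane-permeability phenotypes are given as per cents of cells with healthy nuclei.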

[1] = 12 h, 1 µM, compound concentration 1 uM
[2] = 12 h, 10 µM, compound concentration 10 uM
[3] = 24 h, 1 µM, compound concentration 1 uM
[4] = 24 h, 10 µM, compound concentration 10 uM
[5] = 48 h, 1 µM, compound concentration 1 uM
[6] = 48 h, 10 µM, compound concentration 10 uM

SMILES: CCCCOc1c(C(=O)c2c(F)cc(C)cc2F)c[nH]c2nncc1-2
- Population Apoptotic (%) [1]: 54% and 43%
- Population Fragmented Nuclei (%) [1]: 3% and 2%
- Population Healthy Nuclei (%) [1]: 87% and 86%
- Population Hoechst High Intensity Objects (%) [1]: 7% and 6%
- Population Membrane Permeable-Phenotype (%) [1]: 3% and 4%
- Population Mitochondria Different-Phenotype (%) [1]: 11% and 7%
- Population Mitotic Cells (%) [1]: 45% and 56%
- Population Normal (%) [1]: 92% and 93%
- Population Pyknosed Nuclei (%) [1]: 9% and 11%
- Population Tubulin-Different-Phenotype (%) [1]: 58% and 46%
- Total Cell Count [1]: 782 and 748
- Population Apoptotic (%) [2]: 50% and 64%
- Population Fragmented Nuclei (%) [2]: 3%
- Population Healthy Nuclei (%) [2]: 85% and 81%
- Population Hoechst High Intensity Objects (%) [2]: 10% and 11%
- Population Membrane Permeable-Phenotype (%) [2]: 7% and 4%
- Population Mitochondria Different-Phenotype (%) [2]: 17%
- Population Mitotic Cells (%) [2]: 50% and 35%
- Population Normal (%) [2]: 89% and 88%
- Population Pyknosed Nuclei (%) [2]: 11% and 14%
- Population Tubulin-Different-Phenotype (%) [2]: 77% and 74%
- Total Cell Count [2]: 766 and 710
- Population Apoptotic (%) [3]: 34% and 50%
- Population Fragmented Nuclei (%) [3]: 7% and 5%
- Population Healthy Nuclei (%) [3]: 85%
- Population Hoechst High Intensity Objects (%) [3]: 10% and 11%
- Population Membrane Permeable-Phenotype (%) [3]: 1% and 3%
- Population Mitochondria Different-Phenotype (%) [3]: 4% and 5%
- Population Mitotic Cells (%) [3]: 65% and 50%
- Population Normal (%) [3]: 89% and 88%
- Population Pyknosed Nuclei (%) [3]: 7% and 8%
- Population Tubulin-Different-Phenotype (%) [3]: 32% and 46%
- Total Cell Count [3]: 1018 and 1015
- Population Apoptotic (%) [4]: 59% and 67%
- Population Fragmented Nuclei (%) [4]: 5%
- Population Healthy Nuclei (%) [4]: 82% and 83%
- Population Hoechst High Intensity Objects (%) [4]: 9% and 10%
- Population Membrane Permeable-Phenotype (%) [4]: 3% and 2%
- Population Mitochondria Different-Phenotype (%) [4]: 5%
- Population Mitotic Cells (%) [4]: 40% and 32%
- Population Normal (%) [4]: 90% and 89%
- Population Pyknosed Nuclei (%) [4]: 11%
- Population Tubulin-Different-Phenotype (%) [4]: 57% and 52%
- Total Cell Count [4]: 954 and 851
- Population Fragmented Nuclei (%) [5]: 17% and 10%
- Population Healthy Nuclei (%) [5]: 79% and 86%
- Population Hoechst High Intensity Objects (%) [5]: 16%
- Population Membrane Permeable-Phenotype (%) [5]: 4% and 2%
- Population Mitochondria Different-Phenotype (%) [5]: 1% and 2%
- Population Mitotic Cells (%) [5]: 88% and 65%
- Population Normal (%) [5]: 83%
- Population Pyknosed Nuclei (%) [5]: 2% and 3%
- Population Tubulin-Different-Phenotype (%) [5]: 24% and 36%
- Total Cell Count [5]: 1720 and 1259
- Population Apoptotic (%) [6]: 41% and 63%
- Population Fragmented Nuclei (%) [6]: 13% and 10%
- Population Healthy Nuclei (%) [6]: 82% and 86%
- Population Hoechst High Intensity Objects (%) [6]: 12%
- Population Membrane Permeable-Phenotype (%) [6]: 4% and 1%
- Population Mitochondria Different-Phenotype (%) [6]: 4% and 5%
- Population Mitotic Cells (%) [6]: 58% and 36%
- Population Normal (%) [6]: 87%
- Population Pyknosed Nuclei (%) [6]: 3% and 2%
- Population Tubulin-Different-Phenotype (%) [6]: 46% and 47%
- Total Cell Count [6]: 1114 and 939

SMILES: CCn1ccc(Nc2ncc3c(n2)-c2c(nn(C)c2-c2ccc(-c4cnn(C)c4)cc2Cl)CC3)n1
- Population Apoptotic (%) [1]: 31% and 47%
- Population Fragmented Nuclei (%) [1]: 3%
- Population Healthy Nuclei (%) [1]: 87% and 84%
- Population Hoechst High Intensity Objects (%) [1]: 14% and 10%
- Population Membrane Permeable-Phenotype (%) [1]: 1% and 0%
- Population Mitochondria Different-Phenotype (%) [1]: 44% and 42%
- Population Mitotic Cells (%) [1]: 68% and 52%
- Population Normal (%) [1]: 85% and 89%
- Population Pyknosed Nuclei (%) [1]: 8% and 12%
- Population Tubulin-Different-Phenotype (%) [1]: 84% and 81%
- Total Cell Count [1]: 429 and 424
- Population Apoptotic (%) [2]: 76% and 63%
- Population Fragmented Nuclei (%) [2]: 4% and 9%
- Population Healthy Nuclei (%) [2]: 86% and 80%
- Population Hoechst High Intensity Objects (%) [2]: 11%
- Population Membrane Permeable-Phenotype (%) [2]: 3% and 0%
- Population Mitochondria Different-Phenotype (%) [2]: 58% and 68%
- Population Mitotic Cells (%) [2]: 24% and 36%
- Population Normal (%) [2]: 88%
- Population Pyknosed Nuclei (%) [2]: 8% and 10%
- Population Tubulin-Different-Phenotype (%) [2]: 92% and 94%
- Total Cell Count [2]: 332 and 321
- Population Apoptotic (%) [3]: 26% and 62%
- Population Fragmented Nuclei (%) [3]: 5%
- Population Healthy Nuclei (%) [3]: 87% and 85%
- Population Hoechst High Intensity Objects (%) [3]: 13% and 15%
- Population Membrane Permeable-Phenotype (%) [3]: 1%
- Population Mitochondria Different-Phenotype (%) [3]: 40% and 28%
- Population Mitotic Cells (%) [3]: 73% and 37%
- Population Normal (%) [3]: 86% and 84%
- Population Pyknosed Nuclei (%) [3]: 7% and 9%
- Population Tubulin-Different-Phenotype (%) [3]: 80% and 69%
- Total Cell Count [3]: 473 and 512
- Population Apoptotic (%) [4]: 72% and 81%
- Population Fragmented Nuclei (%) [4]: 4% and 11%
- Population Healthy Nuclei (%) [4]: 89% and 80%
- Population Hoechst High Intensity Objects (%) [4]: 15% and 18%
- Population Membrane Permeable-Phenotype (%) [4]: 0% and 1%
- Population Mitochondria Different-Phenotype (%) [4]: 34% and 45%
- Population Mitotic Cells (%) [4]: 27% and 18%
- Population Normal (%) [4]: 84% and 81%
- Population Pyknosed Nuclei (%) [4]: 5% and 8%
- Population Tubulin-Different-Phenotype (%) [4]: 80%
- Total Cell Count [4]: 438 and 393
- Population Apoptotic (%) [5]: 52% and 61%
- Population Fragmented Nuclei (%) [5]: 13% and 10%
- Population Healthy Nuclei (%) [5]: 83% and 85%
- Population Hoechst High Intensity Objects (%) [5]: 20%
- Population Membrane Permeable-Phenotype (%) [5]: 4% and 2%
- Population Mitochondria Different-Phenotype (%) [5]: 7% and 12%
- Population Mitotic Cells (%) [5]: 47% and 38%
- Population Normal (%) [5]: 79%
- Population Pyknosed Nuclei (%) [5]: 2% and 3%
- Population Tubulin-Different-Phenotype (%) [5]: 60% and 59%
- Total Cell Count [5]: 930 and 827
- Population Apoptotic (%) [6]: 41% and 52%
- Population Fragmented Nuclei (%) [6]: 11% and 14%
- Population Healthy Nuclei (%) [6]: 85% and 82%
- Population Hoechst High Intensity Objects (%) [6]: 14% and 18%
- Population Membrane Permeable-Phenotype (%) [6]: 2% and 0%
- Population Mitochondria Different-Phenotype (%) [6]: 11% and 15%
- Population Mitotic Cells (%) [6]: 58% and 47%
- Population Normal (%) [6]: 85% and 81%
- Population Pyknosed Nuclei (%) [6]: 2% and 3%
- Population Tubulin-Different-Phenotype (%) [6]: 65% and 63%
- Total Cell Count [6]: 674 and 549
